The source of these data is ChEMBL document CHEMBL3045340, “Synthesis and antifungal activity of novel bisdithiocarbamate derivatives of carbohydrates against Fusarium oxysporum f. sp. lini” (2000).

The source made the active and inactive calls. No cut-off for these calls is given here.

In assay [1] the test system is Fusarium oxysporum f. sp. lini. Briefly: Antifungal activity against Fusarium oxysporum f. sp. lini assessed as inhibition of radial fungal growth at 0.58 mM after 6 days. Format: functional. Particulars: 144 h, read-out: GI. The method in brief: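 Mycelial plug (6 mm) cut from margin of 4-day-old MEA culture placed on MEA plates containing compound (DMF vehicle, ≤1% v/v final) at 0.58 mM dithiocarbamoyl equivalent; 20 °C, 12 h photoperiod; colony diameter read daily over 6 days; percent growth inhibition versus untreated culture; three replicates per treatment, two runs; two-sample t-test, P 0.01.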

The subject of assay [2] is Fusarium oxysporum f. sp. lini. The assay can be described thus: Induction of delay in spore germination of Fusarium oxysporum f. sp. lini. Format: functional, organism-based. The method in brief: (§1)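 Fayret liquid medium with compound in DMF at 0.58 mM dithiocarbamoyl equivalent, inoculated with glass-wool-filtered spores (hemocytometer count) from 10-day-old MEA culture to 104 spores mL-1; shaken at 90 tpm, 20 °C, 12 h photoperiod, 7 days; spore germination and hyphal morphology of treated versus untreated fungus examined by light microscopy.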

The subject of assay [3] is Fusarium oxysporum f. sp. lini. The assay can be described thus: Antifungal activity against Fusarium oxysporum f. sp. lini assessed as inhibition of radial fungal growth at 100 ppm after 6 days. Format: functional. In a few lines:
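Radial growth on malt extract agar. Compounds dissolved in N,N-dimethylformamide (final ≤1% v/v) were mixed into molten MEA at 50 °C, giving 0.58 mM equivalent of dithiocarbamoyl group. A 6 mm plug from the margin of a 4-day MEA culture was placed on each plate. Plates were held at 20 °C under a 12 h photoperiod, with colony diameter read daily for 6 days. Two runs, three replicates each; two-sample t-test against untreated cultures.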

In assay [4] the test system is Fusarium oxysporum f. sp. lini. The assay can be described thus: Inhibition of spore germination of Fusarium oxysporum f. sp. lini. The class given is functional, organism-based. The method in brief:
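Liquid Fayret medium held N,N-dimethylformamide solutions at 0.58 mM equivalent of dithiocarbamoyl group. Spores were washed from a 10-day MEA culture, glass-wool filtered, counted by hemocytometer and seeded at 10^4 spores mL-1. Tubes were shaken at 90 tpm at 20 °C under a 12 h photoperiod for 7 days. Germination timing and hyphal morphology were assessed by light microscopy against untreated controls.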

The subject of assay [5] is Fusarium oxysporum f. sp. lini. Briefly: Induction of morphological alterations in Fusarium oxysporum f. sp. lini. The class given is functional, organism-based. The method in brief:
as §1

Consider `CCN(CC)C(=S)SC[C@H](O)[C@H]1O[C@@H]2OC(C)(C)O[C@@H]2[C@H]1SC(=S)N(CC)CC`, for which the inhibition of growth at 580 µM in assay [1] came to 17%. Moreover, the result in assay [2] was Active.

As to `CCN(CC)C(=S)S` [DITIOCARB SODIUM], the inhibition of growth at 100 ppm in assay [3] (144 h, read-out: GI) was found to be 18%. Further, in assay [4], the inhibition result was “Active”. maneb: in assay [3], the growth inhibition (GI) worked out at 12%. The inhibition result in assay [4] is “Active”.

As to `CCN(CC)C(=S)SC[C@H]1OC(O)[C@H](O)[C@@H](SC(=S)N(CC)CC)[C@@H]1O` (stereo not given in full), the outcome in assay [5] and in assay [2] was Active. The inhibition of growth at 580 µM in assay [1] turned out to be 18%. As to `CCN(CC)C(=S)SCC(O)CO` (racemic), the inhibition of growth at 580 µM in assay [1] was determined as 10%. As to `CCN(CC)C(=S)SCC(CSC(=S)N(CC)CC)OC(C)=O`, the inhibition of growth at 580 µM in assay [1] came out at 12%. For the compound `CCN(CC)C(=S)SCC(=O)CSC(=S)N(CC)CC`, the inhibition of growth at 580 µM in assay [1] amounted to 12%. As for `CCCCCCCC(=O)OC(CSC(=S)N(CC)CC)CSC(=S)N(CC)CC`, in assay [1], the inhibition of growth at 580 µM came out at 7%. Still for that read-out and setting: to `CCCC(=O)OC(CSC(=S)N(CC)CC)CSC(=S)N(CC)CC` belongs 12%.

Regarding `CCSC(=S)NCC(O)CNC(=S)SCC`, the outcome in assay [5] and in assay [2] was Active. In assay [1], the inhibition of growth at 580 µM stood at 27%.

With `CCN(CC)C(=S)SCC(O)CSC(=S)N(CC)CC`, the result in assay [5] and in assay [2] was Active. In addition, the inhibition of growth at 580 µM in assay [1] was 30%.
